Screens (PubChem BioAssay)
FGF22 binding: binders of human FGF22 protein, primary screen, FGF22 synaptogenesis inhibitor project, biophysical, thermal shift, single point | 340,000 tested, 1.5% active | AID 651658, 2012 | activity (Tm shift, normalised), % at 9.99 µM | recombinant FGF22 thermal shift, SYPRO orange fluorescence; percent of sucrose octasulfate shift, DMSO zero;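 active = mean Tm shift, scaled 0 neutral to 100 positive control, at about 1.3% or above, every replicate too, limit read from the data; inconclusive = no clear call, values can overlap the other calls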
Target sequence (Q9HCT0 whole entry, looked up): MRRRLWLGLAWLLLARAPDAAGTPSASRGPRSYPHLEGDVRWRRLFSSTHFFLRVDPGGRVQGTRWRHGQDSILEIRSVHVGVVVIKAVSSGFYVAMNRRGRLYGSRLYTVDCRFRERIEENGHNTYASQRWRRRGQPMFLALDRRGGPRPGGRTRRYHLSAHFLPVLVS
DENV2 CPE rescue: inhibitors of DENV2 cytopathic effect, primary screen, cell-based, plate reader, single concentration; CPE inhibition, % at 9.99 µM; 350,000 tested, 1.7% active; DENV2-infected cells, cytopathic effect rescue; in the data active = CPE inhibition above about 20%, passing the limit was not always enough; inconclusive = no clear call, values can overlap the other calls; tested in BHK-21 cells;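 note: 0% = median of neutral control wells and 100% = median of positive control wells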
FN deposition inh: inhibitors of fibronectin matrix deposition, primary screen, AH1F cells, Alexa488-fibronectin fluorescence, plate reader; AH1F fibroblasts, overnight; inhibition, % at 12.6 µM; 350,000 tested, 0.086% active; AID 743247, 2014;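 active = mean inhibition across replicates of 30% or more, regardless of how many single replicates reach that level; inconclusive = mean under 30% yet at least half of replicates reach 30%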;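 note: positive control wells lacked labelled fibronectin entirely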
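Material: AH1F fibroblast monolayer depositing Alexa488-labelled fibronectin into matrix | Input: 10000 AH1F cells/well | Medium: DMEM plus 2% serum, read in PBS | Reagent: Alexa488-fibronectin, 24 nM final in well | Compound dosing: One dose per compound, pinned | Schedule: 1 h adhesion, overnight exposure | Measured by: Fluorescence at 485 nm excitation, 525 nm emission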
SIRT5 block: SIRT5 desuccinylase inhibitors, primary screen, biochemical, fluorescence imaging, single point, set 5; NAD-dependent protein deacylase sirtuin-5, mitochondrial (Homo sapiens), Q9NXA8; AID 652115, 2013; Purified SirT5, succinyl-peptide AMC, trypsin-coupled fluorescence; inhibition, % at 15 µM; 330,000 tested, 1.1% active; in the data active = inhibition above about 15%; inconclusive = no clear call, values can overlap the other calls
Target sequence (Q9NXA8 whole entry, looked up): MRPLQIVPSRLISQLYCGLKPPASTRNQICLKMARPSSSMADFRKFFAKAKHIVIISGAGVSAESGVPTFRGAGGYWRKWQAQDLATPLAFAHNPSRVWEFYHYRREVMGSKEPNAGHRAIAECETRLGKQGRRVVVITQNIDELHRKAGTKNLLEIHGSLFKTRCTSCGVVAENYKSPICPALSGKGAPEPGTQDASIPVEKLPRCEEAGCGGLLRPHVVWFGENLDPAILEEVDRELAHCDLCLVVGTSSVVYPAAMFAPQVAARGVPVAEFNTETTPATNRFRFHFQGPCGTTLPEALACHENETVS
ARNT TACC3 PPI: disruptors of ARNT/TACC3 protein interaction, primary screen, biochemical, AlphaScreen, single concentration | Transforming acidic coiled-coil-containing protein 3 (Homo sapiens), Q9Y6A5 | AlphaScreen His-ARNT PAS-B/GST-TACC3 binding, luminescence; TACC3 fragment carries E629A point mutation | inhibition, % at 9.99 µM | 390,000 tested, 0.66% active | AID 623870, 2012;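 active = mean inhibition of replicates at least 50% and at least half of replicates each reaching 50%; inconclusive = half or more replicates reach 50% but mean below 50%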;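 note: 0% = complete ARNT plus TACC3 wells and 100% = ARNT alone without TACC3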
Xi reactivation: activators of inactive X chromosome reactivation, primary screen, imaging, XiGFP fibroblasts, GFP high-content imaging, set 2; XiGFP mouse fibroblasts, % GFP-positive cells imaging, 3 d; cells co-treated with 5-aza-dC sensitizer; scaled so ellipticine positive control = 100%; activation, % at 7.58 µM; AID 743238, 2013; 360,000 tested, 0.055% active;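 active = mean normalized replicate activation at least 10% and every replicate at or above 10%; inconclusive = only one of the two criteria met; inactive = mean below 10% and not all replicates reach 10%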;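 note: 0% = median of on-plate neutral control wells and 100% = ellipticine 6 µM median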
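System: 68-5-11 XiGFP fibroblast line; Timing: 3 days compound exposure; Compound dosing: one concentration, pinned; Benchmarks: positive control ellipticine, 6 µM final; Buffer or medium: DMEM containing 5-aza-dC.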
Active calls of the source: *; ? = inconclusive; . = no result given. Shown are actives, neighbours in structure and some others; about 3.8% of the full set was active somewhere.

SMILES	FGF22 binding	DENV2 CPE rescue	FN deposition inh	SIRT5 block	ARNT TACC3 PPI	Xi reactivation
C=CCc1cc(Cl)ccc1OCCCNCCO	44.5*	2.6	-6.0	0.8	.	0.0
CN(Cc1ccccc1)CC(O)CC(O)c1ccccc1 (configuration not stated)	0.2	14.2	.	-1.4	-0.4	.
COc1ccccc1C(=O)NC(=S)Nc1ccc(NC(=O)c2ccco2)cc1	1.5*	7.5	-13.3	2.5	-8.6	0.0
O=C1c2c(O)ccc(O)c2C(=O)c2c(NCCNCCO)ccc(NCCNCCO)c21	-1.1	2.5	-0.3	7.0	65.0*	-0.2
CCCn1c(=S)[nH]c2cc(C(=O)NCc3ccccc3OC)ccc2c1=O	0.1	2.4	15.4	.	.	0.0
C/C(=N\NC(=O)c1cccnc1)c1cc2ccccc2o1	43.1*	-6.8	2.4	-2.3	10.3	0.1
Cc1noc(C)c1S(=O)(=O)Nc1ccc2c(c1)C(=O)N([C@@H](C)CO)C[C@@H](C)[C@H](CN(C)Cc1ccc(Cl)c(Cl)c1)OCCCC[C@@H](C)O2	-0.9	-2.3	.	20.1*	0.0	0.0
Cc1ccccc1S(=O)(=O)N1CC[C@@H]2[C@H]1c1cc(-c3ccc(F)cc3)ccc1N(C)[C@H]2CO	-0.2	1.2	7.4	14.9	9.4	-0.1
C(=C1c2ccccc2-c2ccccc21)c1ccccn1	43.2*	2.3	4.8	-1.3	24.1	0.1
N#Cc1c(NC(=O)C2CC(c3c(F)cccc3Cl)=NO2)sc2c1CCC2 (configuration not stated)	.	.	.	.	0.9	.
CC[C@]12c3[nH]c4ccccc4c3CCN1C(=O)C(CC(=O)NC/C=C(\C)CCC=C(C)C)C[C@@H]2C(=O)N1CCN(C(=O)c2ccco2)CC1 (some centres not stated)	0.1	0.5	.	16.3*	5.6	0.0
O=C(CNc1ccc(Br)cc1)c1ccc(O)cc1	0.5	-6.2	-15.4	17.4*	2.5	0.3
O=C(Nc1cc(F)ccc1F)N1CCCCN2[C@H](CO)[C@H](c3ccc(-c4ccncc4)cc3)[C@H]2C1	-0.1	2.3	.	-3.2	2.3	0.3
O=C(COC(=O)c1cc(S(=O)(=O)N2CCOCC2)ccc1Cl)NC1CCCCC1	42.9*	?	-1.1	.	.	0.1
Cc1c(NC(=O)COc2cccc(Cl)c2Cl)c(=O)n(-c2ccccc2)n1C	42.9*	-4.4	0.1	-7.7	2.1	0.3
CC(NC(=O)c1cccc(S(=O)(=O)N2CCN(Cc3ccccc3)CC2)c1)c1ccc(Br)cc1 (configuration not stated)	-0.2	24.9*	10.6	-2.4	-11.4	0.0
Cc1ccc(S(=O)(=O)N(C)C[C@@H]2Oc3ccc(NS(=O)(=O)c4ccccc4)cc3C(=O)N([C@H](C)CO)C[C@H]2C)cc1	-0.4	7.0	.	-10.4	1.7	0.1
C[C@@H]1CCCCO[C@H](CN(C)S(=O)(=O)c2cccs2)[C@@H](C)CN([C@H](C)CO)C(=O)c2cc(NS(=O)(=O)c3cccs3)ccc2O1	0.2	59.4*	-0.9	3.7	12.2	0.0
O=C(NCCS(=O)(=O)NC1CCCCC1)c1ccccc1	.	-3.9	-3.5	-3.6	-17.4	0.0
CN1C(=O)c2cc(NC(=O)NC3CCCC3)ccc2OC[C@H]2O[C@@H](CC(=O)NCC3CC3)CC[C@@H]21	.	0.8	3.4	2.8	.	0.3
OC(CNC1Cc2ccccc2C1)COc1ccc(Cl)cc1 (configuration not stated)	0.1	?	8.2	.	-3.4	0.1
C[C@@H]1CN([C@H](C)CO)C(=O)CCCn2nncc2CO[C@@H]1CN(C)C(=O)Nc1ccccc1	0.0	2.9	-4.1	-2.0	-1.5	0.0
CN(C)CC(=O)Nc1ccc2c(c1)[C@H]1C[C@H](CC(=O)NC3CCCCC3)O[C@@H](CO)[C@H]1O2	-0.2	86.5*	.	4.4	-4.9	-0.1
C[C@H](CO)N1C[C@H](C)[C@@H](CN(C)Cc2ccc3c(c2)OCO3)Oc2ccc(NC(=O)c3ccncc3)cc2CC1=O	-0.1	29.0*	2.6	0.2	-4.9	1.1
C[C@@H]1CN([C@H](C)CO)C(=O)Cc2cc(NC(=O)c3ccncc3)ccc2O[C@@H]1CN(C)S(C)(=O)=O	0.0	9.4	.	0.2	3.7	-0.1
SMILES	FGF22 binding	DENV2 CPE rescue	FN deposition inh	SIRT5 block	ARNT TACC3 PPI	Xi reactivation
O=C(NC(=S)NNC(=O)c1ccc(Cl)cc1Cl)c1cccnc1	.	.	12.4	.	11.3	-0.1
CSc1nc2ncc3c(n2n1)CC(C)(C)CC3=O	0.2	-1.3	-2.6	-30.7	-1.1	0.1
Cc1ccc(S(=O)(=O)N(C)C[C@H]2Oc3ccc(NS(=O)(=O)c4ccc(F)cc4)cc3CC(=O)N([C@H](C)CO)C[C@H]2C)cc1	-0.3	-1.1	.	-2.2	-2.1	-1.0
O=C(COC(=O)c1cccnc1Cl)c1ccccc1	-0.2	-4.3	.	-3.7	-10.7	.
CC(=O)Nc1cccc(C(=O)OCC(=O)Nc2ccc(Cl)cn2)c1	0.0	55.8*	-3.7	3.6	-21.4	-0.3
Cc1ccc(C(=O)N[C@@H](C)CN2C3=NC[C@H](C(C)C)N3C[C@H]2Cc2ccc(O)cc2)cc1Br	0.3	106.2*	-16.5	.	2.0	0.1
C#CCN1CCc2onc(-c3ccc(Br)cc3)c2C1=O	43.1*	3.8	2.6	.	.	0.1
Cc1nnc(-c2ccccc2)nc1N1CCOCC1	.	.	.	.	1.5	.
